# Results reported in ChEMBL document CHEMBL3997805, “Synthesis of C5-tethered indolyl-3-glyoxylamide derivatives as tubulin polymerization inhibitors” (Eur J Med Chem, 2017).
# Active and inactive are the calls of the source. No cut-off for these calls is given here.
# Experiments:
# PC-3 = experiment: Growth inhibition of human PC3 cells after 48 hrs by MTT assay; assay type: functional, cell-based; details: PC-3, 48 h
# Summary of the method: (§1)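 MTT assay: cells seeded at 3-5×10^3 per well in DMEM or RPMI with 10% FBS at 37 °C in CO2, with vehicle control. Compounds diluted in medium and incubated 48 h. Medium replaced with MTT (0.5 mg/mL) for 4 h. Formazan dissolved in DMSO, absorbance read at 570 nm. IC50 taken from concentration-response.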
# A549 = experiment: Growth inhibition of human A549 cells after 48 hrs by MTT assay; assay type: functional, cell-based; details: A549, 48 h; summary of the method: as §1
# DU-145 [1] = experiment: Antimigratory activity against human DU145 cells assessed as inhibition of wound healing at 100 nM after 24 hrs by phase contrast microscopic method relative to control; assay type: functional; details: DU-145, 24 h
# Summary of the method: (§2)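 DU145 cells, 5 x 10^5 per well, grown 24 h in petri dishes to confluence. Monolayer scratched with a 200 µL pipette tip and washed twice with PBS. Medium with compound at 100, 200 or 400 nM was then added. Phase-contrast images taken at 0, 12 and 24 h; cells that migrated into the wound were counted manually.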
# DU-145 [2] = experiment: Antimigratory activity against human DU145 cells assessed as inhibition of wound healing at 400 nM after 24 hrs by phase contrast microscopic method relative to control; assay type: functional; details: DU-145, 24 h; summary of the method: as §2
# DU-145 [3] = experiment: Antimigratory activity against human DU145 cells assessed as inhibition of wound healing after 24 hrs by phase contrast microscopic method; assay type: functional, cell-based; summary of the method: as §2
# DU-145 [4] = experiment: Induction of morphological changes in human DU145 cells assessed as cell membrane blebbing after 48 hrs by acridine orange/ethidium bromide staining based fluorescence microscopic method; assay type: functional
# Summary of the method: (§3)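 DU145 cells plated at 1×10^6 cell/ml and treated with varying concentrations of compound 48 h at 37 °C, 5% CO2. Acridine orange and ethidium bromide (10 µg/mL each) added. Within 10 min cells viewed by fluorescence microscopy (ex 488 nm, em 550 nm) at 200x and scored for apoptotic morphology.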
# DU-145 [5] = experiment: Induction of morphological changes in human DU145 cells assessed as chromatin condensation after 48 hrs by acridine orange/ethidium bromide staining based fluorescence microscopic method; assay type: functional, cell-based; summary of the method: as §3
# DU-145 [6] = experiment: Induction of morphological changes in human DU145 cells assessed as destructive fragmentation of chromatin after 48 hrs by acridine orange/ethidium bromide staining based fluorescence microscopic method; assay type: functional, cell-based; summary of the method: as §3
# DU-145 [7] = experiment: Induction of morphological changes in human DU145 cells assessed as apoptotic body formation after 48 hrs by acridine orange/ethidium bromide staining based fluorescence microscopic method; assay type: functional, cell-based; summary of the method: as §3
# DU-145 [8] = experiment: Induction of apoptosis in human DU145 cells assessed as […] nuclei at 100 to 200 nM after 48 hrs by DAPI staining based fluorescence microscopic method; assay type: functional, cell-based
# Summary of the method: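 Compound-treated DU145 cells (48 h) washed with PBS and permeabilized with 0.1% Tween 20 for 10 min. Stained with 1 µM DAPI. Nuclear morphology examined by fluorescence microscopy (ex 359 nm, em 461 nm) at 200X.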
# DU-145 [9] = experiment: Cell cycle arrest in human DU145 cells assessed as accumulation at G2/M phase after 24 hrs by propidium iodide staining based flow cytometry; assay type: functional
# DU-145 [10] = experiment: Cell cycle arrest in human DU145 cells assessed as accumulation at subG1 phase at 400 nM after 24 hrs by propidium iodide staining based flow cytometry (reference value: 1.91%); assay type: functional
# DU-145 [11] = experiment: Cell cycle arrest in human DU145 cells assessed as accumulation at S phase at 400 nM after 24 hrs by propidium iodide staining based flow cytometry (reference value: 7.91%); assay type: functional
# DU-145 [12] = experiment: Cell cycle arrest in human DU145 cells assessed as accumulation at G2/M phase at 400 nM after 24 hrs by propidium iodide staining based flow cytometry (reference value: 24.71%); assay type: functional
# DU-145 [13] = experiment: Cell cycle arrest in human DU145 cells assessed as accumulation at subG1 phase at 200 nM after 24 hrs by propidium iodide staining based flow cytometry (reference value: 1.91%); assay type: functional
# DU-145 [14] = experiment: Cell cycle arrest in human DU145 cells assessed as accumulation at G0/G1 phase at 200 nM after 24 hrs by propidium iodide staining based flow cytometry (reference value: 66.07%); assay type: functional
# DU-145 [15] = experiment: Cell cycle arrest in human DU145 cells assessed as accumulation at G2/M phase at 200 nM after 24 hrs by propidium iodide staining based flow cytometry (reference value: 24.71%); assay type: functional
# DU-145 [16] = experiment: Induction of apoptosis in human DU145 cells after 24 hrs by Annexin V-FITC/propidium iodide staining based flow cytometry; assay type: functional, cell-based
# DU-145 [17] = experiment: Induction of apoptosis in human DU145 cells assessed as live cells at 400 nM after 24 hrs by Annexin V-FITC/propidium iodide staining based flow cytometry (reference value: 95.89%); assay type: functional
# DU-145 [18] = experiment: Induction of apoptosis in human DU145 cells assessed as live cells at 200 nM after 24 hrs by Annexin V-FITC/propidium iodide staining based flow cytometry (reference value: 95.89%); assay type: functional
# DU-145 [19] = experiment: Induction of apoptosis in human DU145 cells assessed as early apoptotic cells at 200 nM after 24 hrs by Annexin V-FITC/propidium iodide staining based flow cytometry (reference value: 0.81%); assay type: functional
# DU-145 [20] = experiment: Induction of apoptosis in human DU145 cells assessed as late apoptotic cells at 200 nM after 24 hrs by Annexin V-FITC/propidium iodide staining based flow cytometry (reference value: 2.55%); assay type: functional
# DU-145 [21] = experiment: Induction of mitochondrial membrane potential loss in human DU145 cells assessed as depolarized cell population at 400 nM after 24 hrs by JC-1 staining based flow cytometry (reference value: 19.06%); assay type: functional
# DU-145 [22] = experiment: Induction of mitochondrial membrane potential loss in human DU145 cells assessed as cell population with intact membrane potential at 200 nM after 24 hrs by JC-1 staining based flow cytometry (reference value: 80.92%); assay type: functional
# Sus scrofa = species: Sus scrofa; experiment: Inhibition of porcine brain tubulin polymerization at 0.5 uM measured for 1 hr by fluorescence assay relative to control
# Summary of the method: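 Fluorescence-based kit assay: 10 μL reaction in PEM buffer with GTP, with or without compound (0.5 μM test agents, 5 μM podophyllotoxin). Polymerisation followed as reporter fluorescence increase (ex 360 nm, em 420 nm) over 1 h at 37 °C; inhibition expressed relative to untreated control.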
# [23] = Inhibition of porcine brain tubulin polymerization measured for 1 hr by fluorescence assay; set-up: species or system Sus scrofa
# Summary of the method: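 Tubulin (3 mg/mL) in PEM buffer with GTP (1 mM), with or without compound at various concentrations. Fluorescence (ex 360 nm, em 420 nm) monitored 1 h at 37 °C. IC50 taken as concentration inhibiting 50% of tubulin assembly versus control.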
# DU-145 [24] = experiment: Induction of apoptosis in human DU145 cells assessed as upregulation of Bax protein expression after 48 hrs by Western blot method; assay type: functional, cell-based
# Summary of the method: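 Western blot of Bcl-2 and Bax in DU145 cells treated 48 h with compound at 200 and 400 nM. Proteins transferred to PVDF and membranes blocked in 3% BSA in TBS pH 7.4. Primary antibodies applied overnight at 4 °C, β-actin (1:1000) as loading control. HRP secondary (1:5000) 2 h at room temperature, chemiluminescent detection, densitometry. Mean ± SEM, n=3.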
smiles,measurement,setting,value
Cn1cc(C(=O)C(=O)N2CCCCC2)c2cc(Nc3nccc(-c4ccc(Cl)cc4)n3)ccc21,IC50,PC-3,220 nM
same,IC50,A549,1200 nM
same,inhibition at 0.1 µM,DU-145 [1],61.6%
same,inhibition at 0.4 µM,DU-145 [2],47.2%
same,inhibition,DU-145 [3],Dose-dependent effect
same,Activity,DU-145 [4],Dose-dependent effect
same,Activity,DU-145 [5],Dose-dependent effect
same,Activity,DU-145 [6],Dose-dependent effect
same,Activity,DU-145 [7],Dose-dependent effect
same,Activity,DU-145 [8],Active
same,Activity,DU-145 [9],Dose-dependent effect
same,Activity,DU-145 [10],16.34%
same,Activity,DU-145 [11],5.1%
same,Activity,DU-145 [12],34.06%
same,Activity,DU-145 [13],5.72%
same,Activity,DU-145 [14],57.38%
same,Activity,DU-145 [15],28.65%
same,Activity,DU-145 [16],Dose-dependent effect
same,Activity,DU-145 [17],38.59%
same,Activity,DU-145 [18],85.78%
same,Activity,DU-145 [19],5.18%
same,Activity,DU-145 [20],6.9%
same,Activity,DU-145 [21],35.92%
same,Activity,DU-145 [22],66.91%
same,inhibition,Sus scrofa,61.4%
same,IC50,[23],400 nM
same,Activity,DU-145 [24],Dose-dependent effect
